Test results as given in PMC7813200 (Neuro-oncology Advances, 2020).
Entries after “also recorded” stand apart in the source; their conditions may differ.

What was measured:
PDGFB-glioma = experiment: RCAS/tv-a PDGFB glioma mouse model; assay type: in vivo; settings: for tumor density by olig-2 immunostaining: each arm at its regimen (ST-401 regimen 2; TMZ 50 mg/kg); for necrotic area: end-stage histopathology, each arm at its regimen
MGG8 cells [1] = experiment: cells in S phase, BrdU incorporation, MGG8; assay type: cell-based, human; settings: NOC 3 μM
T98G cells [2] = experiment: cells in S phase, BrdU incorporation, T98G; assay type: cell-based, human
MGG8 cells [3] = experiment: cell viability WST-1, MGG8; assay type: cell-based, human; settings: 72 h
HCT116 cells = experiment: live cell imaging of MT assembly rates; assay type: cell-based, human
Summary of the method: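 HCT116 cells expressing EB1-GFP to label growing microtubule ends. Imaged at a single Z-plane at 500-ms intervals. Assembly rates scored in interphase cells by particle tracking, before treatment and again after compound wash-out (POST).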

[4] = test system: six human glioma cell lines (SF-268, SF-295, SF-539, SNB-19, SNB-75, U251); experiment: NCI-60 cell line panel, six glioma lines; assay type: cell-based; settings: read-out: IC50s (growth inhibition, TGI50 in Figure 2A)
[5] = test system: tubulin (colchicine site); experiment: [3H]colchicine binding to purified tubulin; settings: 5 μM compound; mean of n = 3
T98G cells [6] = experiment: cell viability WST-1, T98G; assay type: cell-based; settings: Homo sapiens, 72 h, read-out: IC50, overall cell viability
tubulin = tubulin assembly, pelleting assay; assay type: biochemical; settings: compared to ST-360
Summary of the method: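 Tubulin assembly assessed by pelleting assay, with release of free tubulin measured. Mean ± SEM from 3 to 5 experiments.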

CD1 mice = experiment: maximal tolerated dose and dose range finding; assay type: in vivo, mouse; settings: bidaily i.p. 20 mg/kg, 5 days/week for 4 weeks
Summary of the method: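 CD1 mice dosed i.p. at 5, 10, 20, 50, 100 or 150 mg/kg, or with the corresponding volume of no-drug formulation (vehicle). Monitored for signs of general distress. Regimen 2: 20 mg/kg i.p. bidaily, 5 days/week for 4 weeks.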

[7] = test system: PD-glioma isolates (proneural, mesenchymal, classical, MGG8); experiment: viability of PD-glioma isolates; assay type: cell-based; settings: Homo sapiens, read-out: IC50, antitumor activity (viability, WST-1)
[8] = test system: COLO205 cell-derived subcutaneous xenografts; experiment: COLO205 xenograft flank tumor model; assay type: in vivo, mouse
[9] = pharmacokinetics, plasma and brain by LC-MS; assay type: in vivo, mouse
COLO205 cells = experiment: NCI-60 cancer cell panel, COLO205; assay type: cell-based; settings: Homo sapiens, COLO 205
S24 PD-glioma cells [10] = experiment: tumor microtube; assay type: cell-based, human; settings: Y-27632 50 μM
Summary of the method: (§1)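 GFP-expressing patient-derived S24 and BG5 glioma cells treated with increasing test-compound concentrations (e.g. 30 and 300 nM) or controls: DMSO 1% vehicle, Y-27632 50 μM, nocodazole 300 nM. Stained with Ho342/EthD2. TM number and length per cell quantified semi-automatically from immunofluorescence images via a machine learning-based workflow. Two-way ANOVA, Tukey post-test.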

BG5 PD-glioma cells = experiment: tumor microtube; assay type: cell-based, human; settings: Y-27632 50 μM
Summary of the method: as §1

S24 PD-glioma cells [11] = experiment: cell death of S24 PD-glioma; assay type: cell-based, human; settings: Y-27632 50 mM (as printed in Figure S3), 24 h
Summary of the method: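 GFP-expressing patient-derived S24 glioma cells treated alongside vehicle (DMSO 1%), then stained with Ho342 and EthD2 and imaged by fluorescence microscopy.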

SMILES: Cn1nnc2c(C(N)=O)ncn2c1=O [TMZ, temozolomide, reference compound]
- average median survival (PDGFB-glioma; TMZ 50 mg/kg once per day, 5 days/week for 4 weeks, control 20 days): 30 days
- extension of average median survival (PDGFB-glioma; TMZ 50 mg/kg once per day, 5 days/week for 4 weeks, versus control): 50%
- tumor density by olig-2 immunostaining (PDGFB-glioma): increase
- necrotic area (PDGFB-glioma): unchanged

SMILES: COC(=O)Nc1nc2ccc(C(=O)c3cccs3)cc2[nH]1 [NOC, nocodazole, reference compound]
- effect on number of cells in S phase (MGG8 cells [1]): reduce; also recorded: overall less active
- effect on number of cells in S phase (T98G cells [2]; NOC 3 μM, BrdU): Lack of response
- reduction of cell viability (MGG8 cells [3]; NOC 3 µM, WST-1): 18%

SMILES: CCn1c2ccccc2c2cc(C(O)c3cccc4ncccc34)ccc21 (centres unmarked) [ST-401, (9‐ethyl‐9H‐carbazol‐3‐yl)(quinolin‐5‐yl)methanol]
- time for MT assembly to reach initial rates after wash-out (HCT116 cells; 100 nM, after wash-out): ≤ 15 min
- reduction in MT assembly rate (HCT116 cells; 100 nM, interphase cells, compared to NOC 100 nM): milder reduction
- inhibition of MT assembly (HCT116 cells; 200 nM, within 15 min): completely and reversibly inhibited all MT assembly
- average survival (PDGFB-glioma; ST-401+RT arm): 50 days
- average survival (PDGFB-glioma; ST-401+TMZ arm): 46 days
- effect on average median survival, single agent (PDGFB-glioma; ST-401 regimen 2): did not affect average median survival
- enhancement of the therapeutic efficacy of RT (PDGFB-glioma; ST-401 regimen 2 + RT single dose 10-Gy): 66%
- enhancement of the therapeutic efficacy of TMZ (PDGFB-glioma; ST-401 regimen 2 + TMZ 50 mg/kg): 60%
- increase in mitotic figures versus control arm (PDGFB-glioma; ST-401 regimen 2, H&E, end stage): 69%
- increase in tumor density (relative area of HA expression) (PDGFB-glioma; ST-401 regimen 2, semi-quantitative IHC): 54%
- tumor density by olig-2 immunostaining (PDGFB-glioma): increase
- necrotic area (PDGFB-glioma): did not reach significance
- IC50 [4]: 23 to 69 nM
- response on number of cells in S phase (T98G cells [2]; 72 h, BrdU incorporation, concentration-response): absent
- competition for [3H]colchicine binding to tubulin [5]: 89%
- IC50 (T98G cells [6]): 36 nM
- MT disassembly (Δ release of free tubulin) (tubulin): greater MT disassembly
- adverse effects (Regimen 2) (CD1 mice): did not trigger adverse effects
- IC50 [7]: 24 to 47 nM
- treated tumors that stopped growing despite ending the treatment ([8]; Regimen 2): approximately 50%
- life-expectancy / survival of treated mice ([8]; Regimen 2, n = 10 mice per arm): significant increase in average survival; also recorded: doubling
- time without recurrence after ending treatment ([8]; tumors that stopped growing): ≥ 28 days
- IC50 (MGG8 cells [3]; Homo sapiens, read-out: IC50, overall cell viability): 14 nM
- time plasma levels remained above 250 nM ([9]; bidaily i.p. injections of 20 mg/kg): approximately 16 h
- half-life ([9]; mouse, brain, ip, 150 mg/kg): ~6 h
- concentration reached in brain ([9]; single i.p. 150 mg/kg): micromolar concentrations
- concentration reached in brain ([9]; single i.p. 20 and 5 mg/kg, 30 min): micromolar concentrations
- plasma concentration ([9]; three i.p. injections of 20 mg/kg separated by 8 and 16 h, over 24 h): above 250 nM
- IC50 (COLO205 cells): 38 nM

SMILES: C[C@@H](N)[C@H]1CC[C@H](C(=O)Nc2ccncc2)CC1 [Y-27632]
- effect on TM length/cell (S24 PD-glioma cells [10]): increased
- effect on TM number/cell (S24 PD-glioma cells [10]): increased
- effect on TM length/cell (BG5 PD-glioma cells): increased
- effect on TM number/cell (BG5 PD-glioma cells): increased
- effect on cell death / viability (S24 PD-glioma cells [11]): did not affect cell viability
